Rows were chosen to be rich in hits. Some 2% of all compounds tested hit in one or more screens of this group.
PKA-R1A act – activates the PKA-R1A holoenzyme complex; actives 0.083% (n = 340,000); activation, % at 11.4 µM; P00514+P68181; PKA-R1A dissociation, Cy5-IP20 fluorescence polarization; scaled: DMSO 0%, 113 µM cGMP 100%;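 active means percent activation above the mean of all tested compounds plus 3 SD, cut at about 19% in these data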;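 further: higher means more PKAc released from R1A so a rise in polarization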
CAL PDZ FP-1 – blocks peptide binding to human CAL PDZ domain; inhibition, % at 20 µM; actives 0.02% (n = 330,000); purified CAL PDZ, TMR-peptide fluorescence polarization, 1 h; AID 504414; Q9HD26;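 active means highest replicate inhibition of at least 40%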;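 further: plate controls were DMSO neutral control wells for no effect and unlabeled competitor peptide control wells for full effect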
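Material: tagged CAL PDZ protein CerCALP, purified; buffer or medium: sodium phosphate/NaCl buffer pH 7.4 with TCEP, IgG, Thesit; also added: fluorescent TMR peptide probe; schedule: 1 h incubation at room temperature before polarization reading; technique: fluorescence polarization from S- and P-plane intensities, G-factor corrected; control set: unlabelled peptide and DMSO controls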
CAL PDZ FP-2 – CAL PDZ (human) peptide binding inhibition; Q9HD26; inhibition, % at 24.9 µM; actives 0.92% (n = 300,000); purified CAL PDZ, TMR-peptide fluorescence polarization, 1 h;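 active means mean inhibition of at least 30% with at least half of replicates also reaching 30%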;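 further: 0% = DMSO neutral control and 100% = excess unlabeled competitor peptide PRC23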
PKA-R2B act – PKA-R2B complex activation; P22694+P31323; PKA-R2B holoenzyme dissociation, Cy5-IP20 fluorescence polarization; R2B truncated from residue 108, S112A mutant; 0% DMSO only, 100% 113 µM cGMP; activation, % at 11.4 µM; actives 0.079% (n = 340,000);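 active means activation above a cutoff set at the mean over all compounds plus 3 SD, cut at about 18% in these data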;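 further: higher means more holoenzyme dissociation and a rise in polarization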
Target sequence (P31323 whole entry, looked up, other chains not shown, the tested form may be a part): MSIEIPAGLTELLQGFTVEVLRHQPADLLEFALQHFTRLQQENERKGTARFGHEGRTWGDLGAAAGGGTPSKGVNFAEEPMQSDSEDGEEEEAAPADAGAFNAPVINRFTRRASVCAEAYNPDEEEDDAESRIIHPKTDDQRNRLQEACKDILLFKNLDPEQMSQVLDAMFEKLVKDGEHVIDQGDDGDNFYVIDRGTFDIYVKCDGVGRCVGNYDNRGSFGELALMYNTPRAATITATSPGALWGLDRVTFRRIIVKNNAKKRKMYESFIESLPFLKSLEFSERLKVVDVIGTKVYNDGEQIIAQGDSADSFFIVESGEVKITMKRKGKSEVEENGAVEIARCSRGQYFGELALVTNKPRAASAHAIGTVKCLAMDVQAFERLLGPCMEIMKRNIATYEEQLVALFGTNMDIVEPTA
dFosB act-1 – enhances mouse delta FosB homodimer DNA binding | P13346 | purified delta FosB, TAMRA-CDK5 oligo fluorescence polarization; percent of positive-control signal above neutral wells | activation, % at 25 µM | actives 0.99% (n = 340,000) | AID 493131;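 active means mean activation above about 17%, with every replicate also reaching it, limit read from the data, passing the limit was not always enough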
NTR1 ag – activates human neurotensin receptor 1; NTR1-U2OS beta-arrestin-GFP spot imaging, agonist mode; actives 0.17% (n = 330,000); activation, % at 20 µM; P30989; AID 493036;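 active means activation at or above 40% of the spot to cytoplasm intensity ratio, with at least 20 cells analyzed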;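 further: 0% = DMSO without peptide and 100% = 100 nM NTR1 peptide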
dFosB act-2 – enhances mouse delta FosB homodimer binding to DNA; shares compounds with dFosB act-1; purified delta FosB, TAMRA-CDK5 oligo fluorescence polarization; normalised: neutral wells 0, positive control 100; activation, % at 24.9 µM; 2,400 tested, under 10 active;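 active means highest replicate activation at or above 34% and every replicate reaching that threshold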;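 further: higher polarization means more probe DNA bound by delta FosB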
* = called active by the depositor; · = no result given.

SMILES	PKA-R1A act	CAL PDZ FP-1	CAL PDZ FP-2	PKA-R2B act	dFosB act-1	NTR1 ag	dFosB act-2
C/C(N)=C(/C#N)C(=O)COc1ncnc2ccccc12	-10	0	-5	-15	-4	-3	·
CCOC(=O)C1=NNC(C(=O)c2ccccc2)C1c1ccc(Cl)cc1 (centres undefined)	-1	-1	·	-5	-13	2	·
CCOC(=O)N1CCN(Cc2nc3cc(NC(=O)CC(C)C)ccc3n2CC)CC1	-3	1	10	-3	1	0	·
O=C(CC1CCCC1)Nc1cc(C(F)(F)F)ccc1-n1cncn1	-2	0	-5	-16	-5	0	·
C=CCN([C@@H](CC(C)C)C(=O)OC)S(=O)(=O)N(CC=C)[C@@H](CC(C)C)C(=O)OC	-6	0	1	-10	-6	0	·
Cc1cnc(NC(=O)c2cc3c(C)nn(Cc4ccccc4Cl)c3s2)s1	1	-2	1	-3	30*	3	7
CC(OC(=O)c1cccc(-n2cnnn2)c1)C(=O)Nc1ccc(F)c(F)c1F (centres undefined)	-10	-2	-3	9	30*	·	-1
COc1ccc(C(=O)NN(C)c2nc(-c3ccccc3)nnc2C(F)(F)F)cc1	2	0	-9	-5	68*	1	0
CC(C)Oc1ccc(C(=O)Nc2ccc(N3CCCC3)cc2)cc1	-2	-1	1	-5	13	1	·
Cc1ccc(/C=N/NC(=O)CSc2nnc(-c3ccc(Cl)cc3)n2-c2ccc(Cl)cc2)o1	-1	-1	0	-7	-8	17	·
COc1ccc2cc(C)c3nnc(SCC(=O)Nc4nc(-c5ccccc5)cs4)n3c2c1	-9	0	0	-8	41*	2	2
COc1cc(CNS(=O)(=O)c2ccc3c(c2)CC(C)N3C(C)=O)cc(OC)c1OC (centres undefined)	7	0	1	-8	-6	-1	·
Cc1cc(NC(=O)CSc2nc3ccccc3c(=O)n2Cc2ccc(F)cc2)no1	-10	1	-1	-1	42*	31	5
CCOc1ccccc1CNC(=O)C1CCN(c2nnc(C)c3c(C)n(-c4ccc(C)cc4)nc23)CC1	-13	-3	1	-5	85*	38	5
O=C(Nc1ccc(Br)cc1)c1cc(-c2ccc3c(c2)OCO3)on1	-2	0	2	-3	25*	0	0
CC1(c2ccccc2)C(C#N)C(=O)NC(=O)C1C#N (centres undefined)	-5	-1	-2	5	-6	·	·
N#Cc1c(NCCN)nc(-c2ccco2)c2c1CCCC2	-9	-1	-3	10	26*	1	4
CC(C)C[C@H]1CNC(=S)N1CC1CCCN1C[C@H](CC(C)C)N1C[C@H](Cc2ccc(O)cc2)N(CC2CCCCC2)C1=S (some centres undefined)	-10	0	0	-12	27*	·	5
Cn1c(=O)[nH]c(=O)c2c1nc(SCCCO)n2CCCc1ccccc1	-10	-2	·	-5	-2	5	·
CN(c1ccccc1)S(=O)(=O)c1ccc(Cl)c(C(=O)Nc2ccc(-c3nc4ccccc4[nH]3)cc2)c1	5	-1	0	6	44*	0	3
C[N+](C)(C)CC(=O)N/N=C/c1c2ccccc2cc2ccccc12	-13	-2	-3	8	31*	0	1
N#CC1(NC(=O)COC(=O)CNC(=O)c2sc3ccccc3c2Cl)CCCCC1	0	-1	-6	-5	-8	1	·
CC(CCc1ccccn1)C(=O)c1ccccc1 (centres undefined)	-8	-1	-3	0	-5	·	·
O=C(Nc1ccc(-c2cc3ccccc3oc2=O)c(Cl)c1)c1cccnc1	9	-4	-13	11	84*	0	3
COC(=O)CNc1nc(Cl)nc(Nc2ccc(Cl)cc2)n1	-6	0	1	-3	48*	2	7
SMILES	PKA-R1A act	CAL PDZ FP-1	CAL PDZ FP-2	PKA-R2B act	dFosB act-1	NTR1 ag	dFosB act-2
O=C(N/N=C/c1ccc(Cl)c([N+](=O)[O-])c1)c1cc(-c2ccc3c4c(cccc24)CC3)n[nH]1	-1	-2	-4	6	38*	5	7
CCOC(=O)c1cc(-c2ccccc2)sc1NC(=O)COC(=O)c1cccc(S(N)(=O)=O)c1	-9	-2	-3	-8	24*	1	-2
O=C(N/N=C/C1CC=CCC1)c1ccccc1O (centres undefined)	6	-1	-2	1	-5	0	·
CCc1cc(=O)[nH]c(SCC(=O)NCc2ccc3c(c2)OCO3)n1	-4	-1	-4	-19	1	1	·
O=C(Nc1nc2c(s1)CN(Cc1ccccc1)CC2)C1CCCC1	-7	-2	2	1	24*	-1	1
CCCCn1c(N)c(N(CCC(C)C)C(=O)c2cccc(N3C(=O)c4ccccc4C3=O)c2)c(=O)[nH]c1=O	0	-1	-4	-1	22*	·	-1
CC(=O)Nc1ccc(NC(=O)c2ccc(C3SCC(=O)N3CCc3ccccc3)cc2)cc1 (centres undefined)	-1	-2	-7	-1	-2	1	·
CCN(CC)CCN(C(=O)/C=C/c1cccs1)c1nc2ccc(OC)cc2s1	1	-1	-3	0	3	·	·
O=c1[nH]c(CN2CCN(Cc3ccccc3)CC2)nc2scc(-c3ccccc3)c12	5	0	-3	3	7	7	·
CC(C)(C)S(=O)N1Cc2cn(Cc3ccccc3)c(=O)cc2[C@@H]1CCO (some centres undefined)	-2	-1	6	2	-3	·	·
NC(=O)c1cc(-c2ccccc2)nc2ccc(Br)cc12	·	-1	·	·	23*	2	3
COc1cc2c(cc1NC(=O)Nc1ccccc1)oc1ccccc12	-13	-1	-3	-2	19*	14	5
CN(CC(=O)Nc1ccccc1Cl)C(=O)COC(=O)c1ccc(-c2ccc(O)cc2)cc1	-2	-1	-2	-1	45*	0	0
COc1ccc(NC(=O)CCn2c(=S)[nH]c3ccccc3c2=O)cc1OC	-5	-3	-5	-14	24*	-2	4
Cn1cnnc1Sc1cc(N2CCN(S(=O)(=O)c3ccc4ccccc4c3)CC2)ccc1[N+](=O)[O-]	2	0	-3	3	19*	0	-1
O=C(COc1ccc(Cl)cc1Cl)Nc1noc2ccccc12	-11	0	-3	0	25*	10	6
